From paper PMC3832945 (Molecular pharmaceutics, 2013) come the findings set out here.

The test system of data set [1] is Myeloperoxidase activity (a measure of neutrophil migration). Briefly: Myeloperoxidase. Format: in vivo, mouse. Particulars: for effect on MPO activity: 10 μM. In short, it runs like this: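 Jejunum or colon of wild-type and PepT1 knockout mice perfused in situ with Krebs–Ringer buffer (jejunum 0.067, colon 0.1 mL/min) for 30 min. Then 10 μM test compound, ± 50 mM GlyGly, for 4 h. MPO by o-dianisidine/H2O2 oxidation at pH 6.0, A460 over 2 min, reported as IU/g wet tissue. n = 5, mean ± SE, ANOVA/Tukey.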

Data set [2] addresses T1, PepT1 (Mus musculus, UniProt Q9JIP7).
T1 sequence (Q9JIP7 1-709): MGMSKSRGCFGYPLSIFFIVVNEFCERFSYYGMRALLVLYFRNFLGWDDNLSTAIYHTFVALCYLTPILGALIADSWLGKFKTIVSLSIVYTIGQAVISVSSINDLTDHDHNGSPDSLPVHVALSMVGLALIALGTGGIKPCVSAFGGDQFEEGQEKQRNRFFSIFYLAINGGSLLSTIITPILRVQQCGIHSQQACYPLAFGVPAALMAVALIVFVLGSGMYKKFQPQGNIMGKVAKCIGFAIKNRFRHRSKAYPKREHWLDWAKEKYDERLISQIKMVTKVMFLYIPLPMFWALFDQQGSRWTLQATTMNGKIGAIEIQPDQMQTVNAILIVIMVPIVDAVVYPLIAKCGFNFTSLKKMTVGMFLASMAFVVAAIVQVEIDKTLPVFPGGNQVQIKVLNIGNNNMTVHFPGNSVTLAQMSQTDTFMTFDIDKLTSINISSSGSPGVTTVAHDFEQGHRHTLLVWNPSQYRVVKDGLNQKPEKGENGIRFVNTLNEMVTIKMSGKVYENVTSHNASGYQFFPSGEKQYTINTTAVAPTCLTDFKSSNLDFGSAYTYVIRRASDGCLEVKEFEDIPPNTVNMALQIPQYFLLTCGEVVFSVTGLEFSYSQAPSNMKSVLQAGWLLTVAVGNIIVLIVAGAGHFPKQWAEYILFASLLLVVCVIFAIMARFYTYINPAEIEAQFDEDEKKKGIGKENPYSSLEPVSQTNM
In words: In situ single-pass jejunal perfusion of [3H]fMet-Leu-Phe. Type of data set: in vivo.

Data set [3] concerns the target T1, PepT1. In words: Regional intestinal permeability. Type of data set: in vivo. In short, it runs like this:
(§1)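 Each region perfused separately in situ in fasted, pentobarbital-anaesthetised (40–60 mg/kg ip) wild-type and PepT1 knockout mice at 31 °C. Perfusate: 135 mM NaCl, 5 mM KCl, 10 mM MES pH 6.5, [14C]inulin, 2 μCi/ml (0.1 μM) labelled compound, 100 mM Phe, 0.1 mL/min. Outflow sampled every 10 min for 90 min and counted. Inulin-corrected steady-state Peff from parallel-tube model; n = 6.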

Data set [4] deals with PepT1. Briefly: Regional intestinal permeability. Type of data set: in vivo, mouse. Particulars: colon, 0.1 μM. Summed up:
as §1

A short description of data set [5]: Hydrolysis kinetics in jejunal homogenates. Format: in vitro ADME, mouse. Particulars: 0.4–100 μM, 1 min, 37 °C. Summed up:
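Jejunal mucosa scraped from wild-type or PepT1 knockout mice and homogenised in ice-cold PBS for 2 min. Spun at 12 000g for 15 min; supernatant protein at 0.5 mg/mL. Incubated with [3H-Phe]-labelled test compound at 0.4–100 μM, 1 min, 37 °C. Stopped with 10% TFA, HPLC with radiochemical detection. Rate from parent loss; Vmax and Km fitted; n = 4, mean ± SE.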

A short description of data set [6]: Metabolism in intestinal segments. Type of data set: in vitro ADME, mouse. Particulars: wild-type mice, 0.8 mM, 5 min, 37 °C. In short, it runs like this:
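Wild-type intestinal pieces, 1 cm, opened longitudinally to expose the lumen. Incubated in PBS pH 7.4 with 0.8 mM test compound, 5 min, 37 °C, then iced and stopped with 10% TFA. Spun 12 000g, 5 min. Supernatant on reversed-phase C18 HPLC, UV 210 nm, 15–30% acetonitrile (0.1% TFA) gradient over 30 min. Parent and fragments identified with standards.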

A short description of data set [7]: Exposure in portal vein during jejunal perfusion. Format: in vivo, mouse. Particulars: 90 min jejunal perfusion of 0.1 μM [3H-Phe]fMet-Leu-Phe, wild-type mice. Summed up:
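Wild-type jejunal single-pass perfusion with 2 μCi/ml (0.1 μM) [3H-Phe]-labelled tripeptide; portal venous blood drawn at 80–90 min. Intact tripeptide and [3H-Phe] measured by HPLC with radiochemical detection: isocratic 30% acetonitrile plus 0.1% TFA, 1.0 mL/min, ambient. Peaks assigned with radiolabelled standards.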

[8] abbreviates: 50 mM inhibitor, jejunal perfusion, PepT1 knockout mice.
[9] abbreviates: 50 mM inhibitor, jejunal perfusion, wild-type mice.

SMILES strings stand for the structures. Peptide text beside a SMILES is read from it.

Turning to `NCC(=O)NCC(=O)O` [GlyGly, glycylglycine] (H-Gly-Gly-OH), in data set [1] (jejunum, wild-type mice, 10 μM fMet-Leu-Phe + 50 mM GlyGly, 4 h), the “effect of coperfused dipeptide on fMet-Leu-Phe-induced MPO activity” value is listed as “returned to control values”.

A word on the Ki: it is a dissociation constant, usually derived from enzyme kinetics or from competition with a known ligand. `NCC(=O)N1CCC[C@H]1C(=O)O` [GlyPro, glycylproline] (H-Gly-Pro-OH) registered a Ki on PepT1 [2] of 100 mM. For the same compound, the “reduction of fMet-Leu-Phe uptake by inhibitor” value on PepT1 [2] (50 mM inhibitor, 0.1 μM [3H]fMet-Leu-Phe, jejunal perfusion, wild-type mice) is 33%. Besides, the “effect of inhibitor on permeability of fMet-Leu-Phe” value is “but not in PepT1 knockout animals” on PepT1 [2] (setting [8]) and “significantly reduced” on PepT1 [2] (setting [9]).

`N[C@@H](Cc1c[nH]cn1)C(=O)O` [L-histidine]: the “effect of inhibitor on permeability of fMet-Leu-Phe” value on PepT1 [2] (setting [8]) and at PepT1 [2] (setting [9]) was “no effect” throughout.

For the compound `CSCC[C@H](NC=O)C(=O)N[C@@H](CC(C)C)C(=O)N[C@@H](Cc1ccccc1)C(=O)O` [fMet-Leu-Phe, N-formyl-methionyl-leucyl-phenylalanine], the “residual permeability in PepT1 knockout relative to wild-type mice” value on PepT1 [3] (duodenal, jejunal and ileal segments, on average) was ~10%. Moreover, the “effective permeability in PepT1 knockout versus wild-type mice” value at PepT1 [3] (duodenum, jejunum and ileum, 0.1 μM) is listed as “considerably lower”; with PepT1 [4], “did not differ between the two genotypes”. Moreover, the “effect on MPO activity” value in data set [1] (colon, wild-type and PepT1 null mice, 4 h) is “without change”; in data set [1] (jejunum, PepT1 knockout mice, 4 h), “no effect”. The “increase in MPO activity” value in data set [1] (jejunum, wild-type mice, 4 h perfusion of 10 μM fMet-Leu-Phe) is recorded as “about 2 fold”. Further, the Vmax of hydrolysis stood at 3.3 ± 0.1 nmol/mg/min in data set [5] (PepT1 knockout mice) and 3.2 ± 0.2 nmol/mg/min in data set [5] (wild-type mice). Moreover, the “hydrolysis in intestinal segments” value in data set [6] (duodenum and jejunum) is recorded as “substantial hydrolysis”; in data set [6] (ileum and colon), “only minor hydrolysis”. Further, in data set [7], the “intact tripeptide in portal vein” value is reported as “no intact tripeptide was found”.
